Data: ChEMBL document CHEMBL1132485, “Synthesis and biological evaluation of a potent E-selectin antagonist” (J Med Chem, 1999)
Where “and” joins values, the source holds several entries; their conditions need not be identical. Equal values may be shown once.

Columns and labels:
Mus musculus = species on record: Mus musculus; assay: Inhibitory effect in a thioglycollate induced peritonitis model of acute inflammation in mice; type: functional
E-selectin [1] = biological target: T1, E-selectin (Homo sapiens, UniProt P16581); assay: In vitro inhibitory activity against Selectin E
T1 sequence (P16581 whole entry): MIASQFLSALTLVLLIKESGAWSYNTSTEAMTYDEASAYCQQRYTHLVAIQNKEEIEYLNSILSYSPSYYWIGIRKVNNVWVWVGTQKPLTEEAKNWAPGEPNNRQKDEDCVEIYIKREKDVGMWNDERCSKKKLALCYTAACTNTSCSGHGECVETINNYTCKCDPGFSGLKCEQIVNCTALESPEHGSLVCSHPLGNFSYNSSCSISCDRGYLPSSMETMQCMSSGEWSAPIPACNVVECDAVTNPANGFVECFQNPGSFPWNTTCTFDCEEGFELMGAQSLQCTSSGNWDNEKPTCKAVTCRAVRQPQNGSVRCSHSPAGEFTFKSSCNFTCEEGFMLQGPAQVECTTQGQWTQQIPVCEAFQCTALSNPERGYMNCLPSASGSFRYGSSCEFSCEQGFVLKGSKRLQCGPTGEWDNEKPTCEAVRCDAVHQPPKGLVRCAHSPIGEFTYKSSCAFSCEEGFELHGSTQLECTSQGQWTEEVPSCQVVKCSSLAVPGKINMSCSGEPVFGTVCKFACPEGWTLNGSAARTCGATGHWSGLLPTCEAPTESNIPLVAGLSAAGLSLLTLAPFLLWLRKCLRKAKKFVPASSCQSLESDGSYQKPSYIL
How it was run: (§1)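 Cell-free competitive binding assay in which immobilized E-selectin is incubated with a multivalent polylysine/sialyl Lewis^a conjugate and then treated with test compounds. The sLe^x tetrasaccharide is run as a reference on every plate. Relative IC50 is IC50(test)/IC50(sLe^x) from the same plate. Data come from three separate assays.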

[2] = biological target: T2, E-selectin (Homo sapiens) (UniProt P16581); assay: Ratio of IC50 of compound to IC50 of sLex; type: functional; how it was run: as §1
T2 sequence (whole entry): T1 sequence (P16581 whole entry)

E-selectin [3] = biological target: T1, E-selectin; assay: In vitro inhibitory activity against Selectin E measured by sLex(static cell free ligand binding assay); how it was run: as §1

Structure (SMILES)	ED50 (Mus musculus) [mg/kg]	IC50 (E-selectin [1])	Relative IC50 [2]	IC50 (E-selectin [3])
C[C@@H]1O[C@@H](O[C@@H]2[C@H](CO)OCC[C@H]2O[C@@H]2O[C@@H](CO)[C@H](O)C(O[C@@H](CC3CCCCC3)C(=O)[O-])[C@@H]2O)[C@@H](O)[C@@H](O)[C@@H]1O.[Na+] (some centres undefined)	15	33 µM and 24 µM and 51 µM and 36 µM	0.031 [middle of 4 runs]	–
COC(=O)CCCCCCCCO[C@@H]1C[C@@H](CO)[C@@H](O[C@@H]2O[C@@H](O)[C@H](O)[C@H](O[C@]3(C(=O)O)C[C@@H](O)[C@@H](NC(C)=O)[C@H]([C@H](O)[C@H](O)CO)O3)[C@@H]2O)[C@H](O[C@@H]2O[C@@H](C)[C@@H](O)[C@H](O)[C@@H]2O)[C@@H]1NC(C)=O	–	–	–	1.18 mM and 0.889 mM and 1.31 mM and 1.13 mM
